This passage reports yeast fitness results from the RNAGym collection of RNA variant scans (doi:10.1126/science.aae0568).

B1: tRNA (parent)
chain: GUUCCGUUGGCGUAAUGGUAACGCGUCUCCCUCCUAAGGAGAAGACUGCGGGUUCGAGUCCCGUACGGAACG

This sample holds only a part of the variants without activity.

The variants in this data set derive from B1. The data set is described as follows: yeast fitness relative to wild type (ratio to wild type); higher = fitter; tRNA-Arg(CCU), competitive growth, 37 C, YPD. The procedure, abridged: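 For this measurement, the tRNA-Arg(CCU) gene was varied by chemical synthesis at a 3% per-site mutation rate across 69 sites, and each variant was placed at the native genomic locus in Saccharomyces cerevisiae. The pooled strains went through a 24-hour competition in YPD at 37°C in six parallel replicates, with amplicons from start and end populations read by 100-nucleotide paired-end sequencing. Darwinian fitness relative to wild type followed from the change in each genotype's frequency. Genotypes needed ≥ 100 starting reads, and estimates < 0.5 were set to 0.5.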
For the variant GUUCCGUUGGCGUAAUGGAAACGCGUCUCCCUCCUAAGGAGAAGACUGUGGGUUCGAGUCCCGUACAGAACG, the yeast fitness came to 0.666.
The result for GUUCCGUUGGCGUAAUGGCCUCGCGUCUCCCUCCUAAGGAGAAGACUGCGGGUUCAAGUCCCGUACGGCACG reads no more than 0.5.
With GUUCCGUUGGCGUAAUGGCUAUGCGUGUCCCUCCUAAGUAGAAGACUGCGGGUUCGAGUCCCGUACGGAACG the figure was no more than 0.5.
With GUUCCGUUGGCGUAAUGGAAACGCGUCUCCCUCCUAAGGAGAAGACUGCGGGUUCGAGUCCCAUACGGAACG the figure was 0.952; with GUUCCGUUGGCGUAAUGGAAACGCGUCGCCCUCCUAAGGCGGAGACUGCGGGUUCGAGUCCCGUACGGCACG, 0.561.
With GUUCCGUUGGCGUAAUGGAAACGCGUCUCCCUCCUAAGGAGAAGACUGCAGGUUCGAGUCCCGUACGCAACG, the yeast fitness is no more than 0.5.
GUUCCGUUGGCGUAAUGGAAACGCGUCUCCCUCCUAAGGAGAACACUGCGGGUUCGAGUCCCGUACCGAACG: the yeast fitness worked out at 0.639.
The result for GUUCCGUUGGCGUAAUGGCUACGCGUCUCCCUCCUAAGGAGAAGACUGCGGGUUCAAGUCCCGUACGGAACG reads 0.724.
The result for GUUCCGUUGGCGUAAUGGAAACGCGUCUCCCUCCUAAGGAGAAGACCGCGGGUUCGAGUCCCGUACGGAACG reads 0.925.
With GUUCCGUUGGCGUAAUGGAAACGCGUCUCCCUCCUAAGGAGAAGACAGCGGGUUCGAGUCCCGUACGGAACG the figure was 0.837; with GUUCCGUUGGCGUAAUGGCUACGCGUCUCCCUCCUAAGGAGAUGACUGCGGGUUCGAGUCCCGUACGGAACG, 0.66.
GUUCCGUUGGCGUAAUGGCGACGCGUCUCCCUCCUAAGGAGAAGACUGCGGGUUCGAGUCCCGUACGGAACG: the yeast fitness was 0.964.
The result for GUUCCGUUGGCGUAAUGGCGACGCGUCUCCCUCCUAAGGAGAAGACUGCGGGUUCGAGUCCCGUACAGAACG reads 0.76.
The result for GUUCCGUUGGCGUAAUGGAAACGCGUCUCCCUCCUAAGGAGAAGACUGCGGGUUCGAGUACCGUACGGAACG reads 0.623; that for GUUCCGUUGGCGUAAUGGAAACGCGUCUCCCUCCUAAGGAGAAGACUGCGGGUUCGAGUUCCGUACGGAACG, 0.819; that for GUUCCGUUGGCGUAAUGGAAACGCGUCUCCCUCCUAAGGAGAAGACUGCGAGUUCGAGUCCCGUACGGAACG, 0.768.
Consider GUUCCGUUGGCGUAAUGGAAACGCGUCUCCCUCCUAAGGAGAAGACUGCGCGUUCGAGUCCCGUACGGAACG, for which the yeast fitness was determined as 0.636.
The result for GUUCCGUUGGCGUAAUGGAAACGCGACUCCCUCCUAAGGAGAAGACUGCGGGUUCGAGUCCCGUAAGGAACG reads 0.585; that for GUUCCGUUGGCGUAAUGGAAACGCGUCUCCCUCCUAAGGAGAACACUGCGGGUUCGAGUCCCGUACGGAACG, 0.971; that for GUUCCGUUGGCGUAAUGGAAACGCGUCUCCCUCCUAAGGAGAAGACUACAGGUUCGAGUCCACUACGGAACG, 0.591.
With GUUCCGUUGGCGUAAUGGCUACGCGUCUCCCUCCUAAGGAGAAGACUGCGGGUUCGGGUCCCGUACGGAACG the figure was 0.695; with GUUCCGUUGGCGUAAUGGAAACGCGUCUCCCUCCUAAGGAGAAGACUGCGGGUUCGAGCCACGCACGGAACG, no more than 0.5.
With GUUCCGUUGGCGUAAUGGAAACGCGUCUCCCUCCUAAGGAGAAGACAGCGGGUUCGACUCCCGUACGGAACG the figure was 0.602.
Turning to GUUCCGUUGGCGUAAUGGCUACGCGUCUCCCUCCUAAGGAGAAGACUGCGGGUUCGAGUCCCGUACGGUACG, the yeast fitness came out at 1.05.
With GUUCCGUUGGCGUAAUGGCCUCGCGUCUCCCUCCUAAGGAGAAGACUGCGGGUUUGAGUCCCGUUCGGAACG the figure was no more than 0.5; with GUUCCGUUGGCGUAAUGGCUAUGCGUGUCCCUCCUAAGGAGAAGACUGCGGGUUCGAGUCCCGUACGGAACG, 0.532; with GUUCCGUUGGCGUAAUGGAAACCCGUCUCCCUCCUAAGGAGAAGACUGCGGGUUCGAGUCCCGUACGGAACG, 0.549.
Take GUUCCGUUGGCGUAAUGGAAACGCCUCUCCCUCCUAAGGAGAUGACUGCGGGUUCGAGUCCCGUACGGAACG: the yeast fitness was found to be 0.657.
The result for GUUCCGUUGGCGUAAUGGAAACGCGUCUCCCUCCUAAGGAGAAGACUGCGGGUUAGAGUCUCGUACGGAACG reads no more than 0.5; that for GUUCCGUUGGCGUAAUGGAAACGCGUCUCCCUCCUAAGGAGAAGACUGCGGAUUCGAGUCCCGUACGGAACG, 0.679; that for GUUCCGUUGGCGUAAUGGAAACGCGUCUCCCUCCUAAGGAGAAGAAUGCGGGUUCGAGUCCCGUACGGUACG, 0.752.
The result for GUUCCGUUGGCGUAAUGGAAACGCGUCUCCCUCCUAAGGAGAAGACGGCAGGUUCGAGUCCCGUACGGAACG reads 0.55.
The result for GUUCCGUUGGCGUAAUGGAAACGCGUCUCCCUCCUAAGGAGAAGACUGCGGGUUCGAGUCCCGUACGCAACG reads 0.709; that for GUUCCGUUGGCGUAAUGGAAACGCGUCUCCCUCCUAAGGAGAAGACUGCGGGUUCGAGUCCCGUACGUAACG, 0.857.
On to GUUCCGUUGGCGUAAUGGAAACGCGUCUCCCUCCUAAGGAGAAGAUUGCGGGUUCGAGUCCCGUACGGAACG, for which the yeast fitness amounted to 0.958.
As for GUUCCGUUGGCGUAAUGGAAACGCGUCUCCCUCCUAAGGAGAAGAAUGCGGGUUCGAGUCCCGUACGGAACG, the yeast fitness is 1.13.
The result for GUUCCGUUGGCGUAAUGGCAACGCGUCUCCCUCCUAAGGAGAAGACUGCGGGUUCGAGUCCCGUACGGAACG reads 0.972.
